Experimental findings from the RNAGym collection of RNA variant scans (doi:10.1126/science.aae0568) are described below.

Fewer inactive variants are shown than the library holds.

B1: tRNA (parent)
chain: GUUCCGUUGGCGUAAUGGUAACGCGUCUCCCUCCUAAGGAGAAGACUGCGGGUUCGAGUCCCGUACGGAACG

In this data set the parent is B1. As to the kind of experiment: yeast fitness relative to wild type (ratio to wild type); higher = fitter; tRNA-Arg(CCU), competitive growth, 37 C, YPD. An outline of the steps: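 Variants of the tRNA-Arg(CCU) gene were chemically synthesised with a 3% per-site mutation rate across 69 sites and placed at the native genomic locus in Saccharomyces cerevisiae. Six parallel replicates of the pooled strains were competed in YPD at 37°C for 24 hours, and gene amplicons from the start and end populations were read by 100-nucleotide paired-end sequencing. Darwinian fitness relative to wild type was derived from changes in genotype frequencies. Genotypes required ≥ 100 starting reads, and estimates < 0.5 were set to 0.5.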
Consider A43G A57U, for which the yeast fitness was found to be 0.623. The same measure for A42U A65G A69C: 0.595; for A42G G52C C62A: ≤ 0.5. The same measure for A42U G52C A70G: 0.521. Regarding A43G U53A U54C, the yeast fitness is ≤ 0.5. In the case of A43C G48A A70C it was 1.13.

With A43U A45U A57C C66U, the yeast fitness is ≤ 0.5. In the case of A42G G44C A65C it was 0.563.

For the variant A43C A57C A70U, the yeast fitness amounted to 0.53. The same measure for A42G A57C U59C C61U: ≤ 0.5. The same measure for A42G G48A G68C A70U: ≤ 0.5. In the case of A43C C60G it was 0.953. Turning to A43C C60A, the yeast fitness amounted to 0.591.

As to A43U A69C A70C, the yeast fitness is 0.601.

Take A42U U53G A70U: the yeast fitness is ≤ 0.5. The same measure for A43U U64G G67A: ≤ 0.5; for A42G C61A G67A: ≤ 0.5; for A42U G58C U59A C60U: 0.659. Regarding A42G U54C A65U, the yeast fitness is ≤ 0.5. The same measure for A42G C60A: 0.512; for A42G G52C G58C: ≤ 0.5; for A42U A70G: 1. In the case of A42U A70U it was 0.919. With A42U A70C, the yeast fitness came out at 1.01. Take A43U C61A A65U: the yeast fitness is ≤ 0.5. In the case of A43G C61A it was 0.616. The same measure for A42G A45G C46U: 0.726.

Consider A43G C49G, for which the yeast fitness came out at 0.732. The same measure for A43G C49A: 0.574; for A43G A45C: 0.901. The same measure for A43G A45U: 1.01.

As for A43G A45G, the yeast fitness is 0.745.

Take A43G G56C: the yeast fitness is 0.766.

Regarding A42U C66A, the yeast fitness is 0.702. In the case of A42U A57G C62A U64G C66G it was ≤ 0.5; in that of A43U G48C C60G, ≤ 0.5; in that of A42U A43U, 1.01.

With A42U A45C, the yeast fitness came to 1.17. Turning to A43U C46U C49U, the yeast fitness amounted to 0.731. In the case of A43C C49A C66A it was ≤ 0.5; in that of A43G G50C U59C, ≤ 0.5. The same measure for A42U A57C C61U G67C: ≤ 0.5; for A43G G50A G51A C62U: ≤ 0.5. The same measure for A42G U54C: 0.815; for A42G U54A: 0.612. For A42G G50C A69C, the yeast fitness was ≤ 0.5. In the case of A43U C55U C66U it was 0.619; in that of A42U A43C C49A, ≤ 0.5; in that of A43G C55G, 0.684. In the case of A42U C55A it was 0.584. In the case of A43G C46U A70G it was 1.04. On to A43C A57U C62G, for which the yeast fitness came to 0.571. For the variant A42G A70G, the yeast fitness is 0.693. In the case of A42G A70C it was 0.853.

Regarding A42G C62U, the yeast fitness was determined as 0.962. Turning to A42G C62G, the yeast fitness came out at 0.848. The same measure for A42G G68A: 0.728.

Turning to A42G G68U, the yeast fitness amounted to 0.834. As for A42G G63C, the yeast fitness came out at 0.69. The same measure for A43G G63A A69U: 0.812; for A42U G63C: 0.715. The same measure for A42U C62U A65C: 0.526; for A43U G52C C62A: ≤ 0.5. Take A42U A43G G52C: the yeast fitness is ≤ 0.5.

As for A43G C66A, the yeast fitness stood at 0.791. In the case of A42U A45U A69C it was 0.656; in that of A43C G44C C55G C62U, 0.661; in that of A42G A45U C66U, 0.684. The same measure for A43G G58A C61G: ≤ 0.5; for A42G C49U A70U: 0.711. The same measure for A42G A45U G50C: ≤ 0.5. As to A43G G44C C66U, the yeast fitness stood at 0.57. On to A43G G48C C66G, for which the yeast fitness was ≤ 0.5. With A42U A45C A69C, the yeast fitness was determined as 0.67. In the case of A43G A57U G58A it was 0.531; in that of A43U G52A A69U, ≤ 0.5; in that of A43U G48A C60A, 0.586. The same measure for A43U A70G: 0.937; for A43U A70C: 0.898. The same measure for A43U C61G C62A: 0.581.

Take A43G U53A: the yeast fitness was determined as 0.657. In the case of A43U C55A C66U it was 0.6. The same measure for A43C U64C: 0.997. On to A42U C55A A65C, for which the yeast fitness was 0.538. As for A42U A57U G58C, the yeast fitness stood at 0.542.

Take A43G A45U U47C G63A: the yeast fitness is ≤ 0.5. A43U C49U C62U: the yeast fitness came out at 0.79.

Regarding A42U C62U A70C, the yeast fitness stood at 0.594. In the case of A43C U53C C66U A70C it was ≤ 0.5; in that of A42U U54C, 0.897; in that of A42U U54G, 0.605. Turning to A43G C49U A57C A65U, the yeast fitness is ≤ 0.5.

As for A43C C55U G67C, the yeast fitness stood at 0.556. In the case of A42G C62U G68A it was 0.79; in that of A43G A69U, 1.04; in that of A43G C60U C62U, 0.536. With A43G G67U, the yeast fitness is 0.85. The same measure for A43G G67A: 0.864. In the case of A43C C46U G63C C66U it was 0.581.

For the variant A43G U64G C66U, the yeast fitness was found to be 0.544. For the variant A43G G52C, the yeast fitness worked out at 0.643. The same measure for A42U U47G A57C C61A: ≤ 0.5; for A43C G63A A65C: 0.701.

For A43C G63C G67A, the yeast fitness is ≤ 0.5. In the case of A43U C60A C62U it was 0.65. The same measure for A42U U59G: 0.75; for A42U U59C: 1.01; for A42U U59A: 0.668. In the case of A42G U59G U64C C66G it was ≤ 0.5; in that of A42U G44C U54A, ≤ 0.5. A42U G58A C61G A70U: the yeast fitness was ≤ 0.5.

A43U C46U: the yeast fitness was 0.952. Regarding A43U U64G, the yeast fitness worked out at 0.7.

Turning to A43U A45C G67C, the yeast fitness is ≤ 0.5. The same measure for A43G G51A: 0.853; for A42G G48A C61G: ≤ 0.5. The same measure for A43C C49U C66U: 0.718; for A43G U47G C55G: 0.636.

As to A42U G67C A69C, the yeast fitness worked out at 0.573. Regarding A43G C46G U53C G56C, the yeast fitness was ≤ 0.5. As to A42U A65G, the yeast fitness was 1.01. In the case of A42U A65U it was 0.741; in that of A43C C62A, 0.874. The same measure for A43G G52C C55A C61A: ≤ 0.5; for A43C U47A G58C U64C: ≤ 0.5. With A43G G48A G50A G51A C62U, the yeast fitness is ≤ 0.5. The same measure for A43U U47C C55A A65U A70G: ≤ 0.5; for A43U A65C G68U: 0.527; for A43U C60A: 0.59. As to A43G G51C A69U, the yeast fitness was ≤ 0.5.

In the case of A42G G44C A57C, the yeast fitness was ≤ 0.5.

Turning to A43U C55G, the yeast fitness is 0.537. The same measure for A42G U47G: 0.771; for A42G U47C: 0.959; for A42U G44C: 0.842. In the case of A43G G51A C61U C62G it was ≤ 0.5; in that of A43U C60G C62G, ≤ 0.5.

For A43U C60G C62U, the yeast fitness came out at 0.839. In the case of A43G C61G C62U it was ≤ 0.5; in that of A42U A45C C55U A69C, ≤ 0.5; in that of A42G G51A A57C U59C C60U, ≤ 0.5. The same measure for A43G C49U A69C: 0.6. The same measure for A42G C61G C66A: ≤ 0.5.

On to A42U U47A G51A, for which the yeast fitness is ≤ 0.5. As for A43G G68C, the yeast fitness amounted to 0.712. For A42U G68C, the yeast fitness was 0.664. In the case of A42U G68U it was 0.744; in that of A43C G51A, 0.809; in that of A43C G51C, 0.587. Turning to A43C A45G G67A, the yeast fitness was 0.659. In the case of A42U A43U A57G A70U it was 0.574; in that of A42G G67C, 0.947.

Consider A42G G67A, for which the yeast fitness turned out to be 0.747. In the case of A42G A69G it was 0.749; in that of A42G A69U, 0.959; in that of A43C C49U C55G, 0.519. In the case of A42G G58C it was 0.906; in that of A43C G48C A57G, 0.817; in that of A43G U59A, 0.797.

Turning to A43U C46G A57G U64A A70G, the yeast fitness was ≤ 0.5. The same measure for A42U A43G G48C U53A: 0.566; for A43G A65G: 1.08; for A43G A65U: 0.899. In the case of A43G G51A C55G C60U it was ≤ 0.5; in that of A43U C49G G63A A69C, ≤ 0.5. In the case of A43G C60U A65G it was 0.535; in that of A43G C60U C62U G67A A70C, 0.576.
